Assay [1] has as its target T1, Histamine H1 receptor (Cavia porcellus, UniProt P31389). As to the kind of experiment: Inhibition of [3H]mepyramine binding to the Histamine H1 receptor in guinea pig cortex. The class given is tissue-based. In short, it runs like this: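 Cerebral cortex from female Dunkin-Hartley guinea pigs (200–500 g) homogenized in cold 50 mM Na/K phosphate pH 7.5, washed by three 48000g 4 °C spins, used fresh same day. Six concentrations in triplicate; IC50 by linear/nonlinear curve fitting.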

In assay [2] the test system is Cavia porcellus. Description: Protection against histamine-induced lethality in guinea pig at 1 hr pretreatment time upon peroral administration. In kind it is functional. The conditions noted are these: po. The gist of the method: (§1)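 Female English short-hair guinea pigs (250–500 g), fasted overnight, dosed orally by gavage at set times before intravenous histamine challenge (1.2 mg/kg). Survival at 24 h postchallenge scored as protection. Groups of 5–10 animals per treatment; ED50 by Litchfield–Wilcoxon or computer probit analysis.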

The target in assay [3] is T1, Histamine H1 receptor. Description: Inhibition of [3H]mepyramine binding to the histamine receptor in guinea pig cortex. The class given is tissue-based. In short, it runs like this:
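Cerebral cortex from female Dunkin-Hartley guinea pigs (200–500 g) homogenized in cold 50 mM Na/K phosphate pH 7.5, washed by three 48000g 4 °C spins, used fresh same day. [3H]mepyramine (15 nM stock, 23 Ci/mmol) incubated with membranes 20 min at 25 °C; filtration, scintillation counting. Six concentrations in triplicate; IC50 by linear/nonlinear curve fitting.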

Assay [4] deals with Cavia porcellus. Description: Protection against histamine-induced lethality in guinea pig at 6 hr pretreatment time upon peroral administration. In kind it is functional. The conditions noted are these: po. In short, it runs like this: as §1
The subject of assay [5] is Cavia porcellus. As to the kind of experiment: Protection against histamine-induced lethality in guinea pig at 24 hr pretreatment time upon peroral administration. In kind it is functional. The conditions noted are these: po. In short, it runs like this: as §1
Assay [6] has as its system Cavia porcellus. Description: Protection against histamine-induced lethality in guinea pig at 24 hr pretreatment time upon peroral administration. The class given is functional. The conditions noted are these: po. The gist of the method:
as §1

Molecules are shown by their SMILES.

Usually IC50 stands for the point on the concentration scale where inhibition reaches its midpoint. For orientation: ED50 means the dose that gives a 50% effect, or the effect in half of the subjects.

T1 sequence (P31389 whole entry): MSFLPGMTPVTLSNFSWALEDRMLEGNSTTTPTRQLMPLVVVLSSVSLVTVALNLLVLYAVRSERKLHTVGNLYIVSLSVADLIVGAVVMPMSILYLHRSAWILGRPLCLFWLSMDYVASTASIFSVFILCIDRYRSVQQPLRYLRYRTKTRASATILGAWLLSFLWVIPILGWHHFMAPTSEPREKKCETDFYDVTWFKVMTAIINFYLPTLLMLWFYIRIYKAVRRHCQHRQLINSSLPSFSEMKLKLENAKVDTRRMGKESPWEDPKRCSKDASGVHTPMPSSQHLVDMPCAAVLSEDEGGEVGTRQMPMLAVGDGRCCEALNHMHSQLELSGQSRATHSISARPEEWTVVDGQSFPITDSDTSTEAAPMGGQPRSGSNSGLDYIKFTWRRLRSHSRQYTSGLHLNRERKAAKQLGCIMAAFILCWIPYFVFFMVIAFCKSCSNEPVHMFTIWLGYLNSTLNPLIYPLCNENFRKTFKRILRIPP

On to `CN(C)CC[C@H]1CN(C)C(=S)c2cc(Cl)cnc2O1`, for which the IC50 at Histamine H1 receptor [1] was 11.9 µM. Besides, in the assay with Cavia porcellus [2], the ED50 turned out to be 66.8 mg/kg.
In the case of `CN(C)CC[C@@H]1CN(C)C(=S)c2cccnc2O1`, on Histamine H1 receptor [3], the IC50 turned out to be 0.03 µM. Also, the ED50 with Cavia porcellus [4] worked out at 2.96 mg/kg; in the assay with Cavia porcellus [2], 0.07 mg/kg.
With `CN(C)CCC(c1ccc(Cl)cc1)c1ccccn1` (configuration not stated) [CHLORPHENIRAMINE], the ED50 in the assay with Cavia porcellus [2] was 0.18 mg/kg.
Take `CN1C[C@@H](CCN2CCC2)Oc2ncc(Cl)cc2C1=S`: the figures for the ED50 in the assay on Cavia porcellus [5], with Cavia porcellus [4] and in the assay with Cavia porcellus [2] were 0.21 mg/kg, 0.0078 mg/kg and 0.0054 mg/kg, respectively. For the same compound, the IC50 on Histamine H1 receptor [3] was 0.00026 µM.
As for `CN1C[C@H](CCN2CCC2)Oc2ncc(Cl)cc2C1=S`, the IC50 at Histamine H1 receptor [1] worked out at 0.87 µM. Also, in the assay on Cavia porcellus [2], the ED50 amounted to 8.28 mg/kg.
Consider `CN(C)CC[C@@H]1CN(C)C(=S)c2cc(Cl)cnc2O1`, for which the ED50 in the assay with Cavia porcellus [6] turned out to be 58 mg/kg; with Cavia porcellus [4], 0.15 mg/kg; in the assay on Cavia porcellus [2], 0.013 mg/kg. In addition, the IC50 at Histamine H1 receptor [3] was 0.0019 µM.
The compound `CN(C)CCC(c1ccccn1)c1ccc(Cl)cn1` (configuration not stated) yielded an IC50 on Histamine H1 receptor [1] of 0.024 µM. Further, the ED50 in the assay on Cavia porcellus [2] stood at 0.009 mg/kg.
The matching figures for `CN(C)CCC(c1ccc(Cl)cc1)c1ccc(Cl)cn1` (configuration not stated): 0.43 µM and more than 10 mg/kg.
The matching figures for `CN(C)CC[C@H]1CN(C)C(=S)c2cccnc2O1`: 21 µM and 23 mg/kg.

For the origin of these results see ChEMBL document CHEMBL1125659, “Optical isomers of rocastine and close analogues: synthesis and H1 antihistaminic activity of its enantiomers and their structural relationship to the classical antihistamines” (J Med Chem, 1991).
